Results as given in ChEMBL document CHEMBL1165941, “Design and synthesis of 2,4-disubstituted polyhydroquinolines as prospective antihyperglycemic and lipid modulating agents” (Bioorg Med Chem, 2010).
pIC50: −log10 of the molar value. Activity calls are given as the source filed them. The rule behind the calls is not given here.

Key:
Rattus norvegicus [1] = experiment: Antihyperglycemic activity in Charles Foster-Wistar albino rat sucrose loaded model assessed as decrease of blood glucose level at 100 mg/kg, po administered 30 mins before glucose challenge measured up to 120 mins by glucometer; type: functional; set-up: scale not given: the % may be the effect or the level left; settings: in the assay text read “Sprague-Dawley” for “Charles Foster-Wistar”
Summary of the method: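 Sprague–Dawley male rats with blood glucose 60–80 mg/dl, 5–6 per group, received 100 mg/kg orally as a suspension in 1.0% gum acacia; controls received vehicle. Sucrose 10.0 g/kg was given orally 30 min later. Glucose was read by glucometer at 30, 60, 90 and 120 min. Food was withheld. Percent activity came from AUC versus control.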

[2] = Inhibition of glycogen phosphorylase assessed as […] phosphate release at 100 uM after 30 mins
Summary of the method: (§1)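 Glycogen phosphorylase was incubated with glycogen, glucose-1-phosphate, NaF and 5′-AMP for 30 min at 37 °C. The reaction was stopped with 10% TCA and 0.1 M sodium acetate. Samples were held overnight at 4 °C, then released Pi was measured.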

[3] = molecular target: Dipeptidyl peptidase 4 (Homo sapiens) (UniProt P27487); experiment: Inhibition of DPP4 at 100 uM after 15 mins by spectrofluorimeter
Chain of Dipeptidyl peptidase 4 (Homo sapiens) (P27487 whole entry, looked up): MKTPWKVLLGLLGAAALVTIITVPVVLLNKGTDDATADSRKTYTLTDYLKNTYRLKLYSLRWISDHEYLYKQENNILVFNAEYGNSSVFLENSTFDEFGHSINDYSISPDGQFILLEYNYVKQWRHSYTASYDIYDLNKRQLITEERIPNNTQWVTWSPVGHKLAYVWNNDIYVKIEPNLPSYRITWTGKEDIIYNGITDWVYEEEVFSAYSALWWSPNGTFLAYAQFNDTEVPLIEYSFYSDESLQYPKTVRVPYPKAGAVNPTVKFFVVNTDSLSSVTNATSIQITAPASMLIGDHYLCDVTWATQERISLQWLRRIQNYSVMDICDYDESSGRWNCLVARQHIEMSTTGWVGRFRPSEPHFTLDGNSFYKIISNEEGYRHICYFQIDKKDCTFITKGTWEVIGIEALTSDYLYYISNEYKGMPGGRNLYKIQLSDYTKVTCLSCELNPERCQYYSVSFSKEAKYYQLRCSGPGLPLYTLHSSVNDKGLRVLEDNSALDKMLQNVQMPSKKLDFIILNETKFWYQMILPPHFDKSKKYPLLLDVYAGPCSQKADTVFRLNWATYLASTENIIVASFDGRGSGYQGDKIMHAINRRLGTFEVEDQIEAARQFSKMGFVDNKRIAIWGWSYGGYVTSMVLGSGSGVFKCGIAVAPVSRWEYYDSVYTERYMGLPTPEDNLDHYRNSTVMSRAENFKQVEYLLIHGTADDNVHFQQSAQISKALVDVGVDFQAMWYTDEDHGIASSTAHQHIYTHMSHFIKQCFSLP
Summary of the method: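 DPP-IV activity was measured at 37 °C as Gly-Pro-AMC (30 µM) cleavage in Tris–HCl pH 7.4 with test compound. Fluorescence was read at excitation 355 nm and emission 460 nm. The initial rate was taken over the first 15 min.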

[4] = Inhibition of alpha-glucosidase at 100 uM after 3 mins
Summary of the method: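 α-Glucosidase (0.1 mg/mL, purified) was assayed in 67 mM sodium phosphate pH 6.8 with 1.0 mg/mL glutathione. The reaction was started with 3.0 mg/mL pNPG and followed at 405 nm every 30 s for 3 min.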

[5] = molecular target: T1, Tyrosine-protein phosphatase non-receptor type 1 (Homo sapiens, UniProt P18031); experiment: Inhibition of PTP1B assessed as p-nitrophenolate ion production pretreated for 10 mins measured after 30 mins
T1 sequence (P18031 whole entry): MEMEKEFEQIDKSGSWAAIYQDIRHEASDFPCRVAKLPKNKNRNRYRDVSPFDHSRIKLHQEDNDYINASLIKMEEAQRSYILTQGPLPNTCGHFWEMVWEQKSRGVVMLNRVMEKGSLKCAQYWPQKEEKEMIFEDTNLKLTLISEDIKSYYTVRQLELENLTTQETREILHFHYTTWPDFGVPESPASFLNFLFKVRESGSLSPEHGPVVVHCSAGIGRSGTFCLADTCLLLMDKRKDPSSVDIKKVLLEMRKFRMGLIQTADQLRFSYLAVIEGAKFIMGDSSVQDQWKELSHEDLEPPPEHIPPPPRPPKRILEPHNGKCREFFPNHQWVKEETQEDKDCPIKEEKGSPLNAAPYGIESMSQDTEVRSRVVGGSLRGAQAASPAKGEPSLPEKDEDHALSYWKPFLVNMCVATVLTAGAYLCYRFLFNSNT
Summary of the method: (§2)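 PTP1B was preincubated 10 min with compound, with and without 0.01% Triton X-100. Substrate was 10 mM pNPP in 50 mM HEPES pH 7.0 with 1 mM DTT and 2 mM EDTA. After 30 min at 37 °C the reaction was stopped with 0.1 N NaOH and A410 was read. Product was calculated with ε 1.78×10⁴ M⁻¹cm⁻¹. Sodium orthovanadate served as standard. IC50 came from dose–response curves.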

[6] = molecular target: T2, Tyrosine-protein phosphatase non-receptor type 1 (Homo sapiens) (UniProt P18031); experiment: Inhibition of PTP1B assessed as p-nitrophenolate ion production at 100 uM pretreated for 10 mins measured after 30 mins; summary of the method: as §2
T2 sequence (whole entry): T1 sequence (P18031 whole entry)

[7] = molecular target: T3, Glucose-6-phosphatase catalytic subunit 1 (Homo sapiens) (UniProt P35575); experiment: Inhibition of glucose-6-phosphatase assessed as inositol phosphate release at 100 uM after 30 mins; settings: in the assay text read “inorganic phosphate” for “inositol phosphate”
T3 sequence (whole entry): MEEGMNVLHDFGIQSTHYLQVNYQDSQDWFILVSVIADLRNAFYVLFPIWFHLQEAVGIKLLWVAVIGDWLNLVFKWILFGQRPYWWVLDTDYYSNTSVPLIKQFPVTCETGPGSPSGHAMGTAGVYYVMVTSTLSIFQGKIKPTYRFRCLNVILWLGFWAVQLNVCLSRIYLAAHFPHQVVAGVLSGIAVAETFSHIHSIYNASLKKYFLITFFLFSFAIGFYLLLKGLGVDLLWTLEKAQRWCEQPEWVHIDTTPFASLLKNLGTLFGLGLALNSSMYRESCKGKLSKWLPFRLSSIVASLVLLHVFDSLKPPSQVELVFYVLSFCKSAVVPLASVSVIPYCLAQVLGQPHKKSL
Summary of the method: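 Glucose-6-phosphatase was assayed in 0.3 M citrate pH 6.0 with 28 mM EDTA, 14 mM NaF, 200 mM glucose-6-phosphate and enzyme protein. After 30 min at 37 °C the reaction was stopped with 10% TCA. Activity was expressed as µmol Pi released per min per mg protein.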

Rattus norvegicus [8] = experiment: Antihyperglycemic activity in Sprague-Dawley albino rat streptozotocin-induced beta-cell damaged diabetic model assessed as decrease of blood glucose level at 100 mg/kg, po administered 30 mins before glucose challenge measured after 24 hrs by glucometer; type: functional; set-up: scale not given: the % may be the effect or the level left
Summary of the method: (§3)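 Rats were made diabetic with streptozotocin 60 mg/kg ip in 100 mM citrate pH 4.5 after an overnight fast. Animals with glucose 144–270 mg/dl at 48 h were used, 5–6 per group. Compounds were given 100 mg/kg orally in 1.0% gum acacia. Sucrose 2.5 g/kg followed 30 min later. Glucose was read by glucostrips up to 300 min and at 24 h. Non-responders were excluded. Percent activity came from AUC versus control.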

Rattus norvegicus [9] = experiment: Antihyperglycemic activity in Sprague-Dawley albino rat streptozotocin-induced beta-cell damaged diabetic model assessed as decrease of blood glucose level at 100 mg/kg, po administered 30 mins before glucose challenge measured after 5 hrs by glucometer; type: functional; set-up: scale not given: the % may be the effect or the level left; summary of the method: as §3
Rattus norvegicus [10] = experiment: Antidyslipidemic activity in Charles Foster rat assessed as reduction of Triton WR-1339-induced increase of blood phospholipid level at 100 mg/kg, po after 18 hrs; type: functional; set-up: scale not given: the % may be the effect or the level left
Summary of the method: (§4)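 Hyperlipidemia induced by Triton WR-1339, 400 mg/kg ip, in adult male Charles Foster rats (200–225 g), five per group. Compounds were macerated in 0.2% w/v gum acacia, suspended in water and given 100 mg/kg po together with triton. Plasma was obtained by centrifugation at 2500g, 4 °C, 10 min and diluted 1:3 in saline. TC, PL and TG were measured by enzymatic methods.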

Rattus norvegicus [11] = experiment: Antidyslipidemic activity in Charles Foster rat assessed as reduction of Triton WR-1339-induced increase of blood total cholesterol level at 100 mg/kg, po after 18 hrs; type: functional; set-up: scale not given: the % may be the effect or the level left; summary of the method: as §4
Rattus norvegicus [12] = experiment: Antidyslipidemic activity in Charles Foster rat assessed as reduction of Triton WR-1339-induced increase of blood triglyceride level at 100 mg/kg, po after 18 hrs; type: functional; set-up: scale not given: the % may be the effect or the level left; summary of the method: as §4
[13] = Inhibition of glycogen phosphorylase assessed as inositol phosphate release after 30 mins; summary of the method: as §1

SMILES | inhibition [2] | inhibition [3] | inhibition [4] | pIC50 [5] | inhibition [6] | inhibition [7] | pIC50 [13] | Activity (Rattus norvegicus [1]) | Activity (Rattus norvegicus [8]) | Activity (Rattus norvegicus [9]) | Activity (Rattus norvegicus [10]) | Activity (Rattus norvegicus [11]) | Activity (Rattus norvegicus [12])
CC1(C)CC(=O)C2=C(C1)NC(c1ccccc1)=CC2c1ccco1 (stereo not drawn) | 18.9% | 18.6% | inactive | 5.11 | 82.5% | 11.4% |  | 14.6% |  |  |  |  | 
CCOC(=O)C1=CC(c2ccc(F)cc2)C2=C(CC(C)(C)CC2=O)N1 (stereo not drawn) | 61.2% | 9.8% | 15.8% | 5.33 | 87.2% | inactive |  | 35.9% | 23.4% | 24.8% |  |  | 
COc1ccc(C2C=C(c3ccccc3)NC3=C2C(=O)CCC3)cc1 (stereo not drawn) | 13.8% | inactive | 7.3% |  | 56.8% | 17.3% |  | 29.6% | 19.4% | 17.5% |  |  | 
CC1(C)CC(=O)C2=C(C1)NC(c1ccccc1)=CC2c1ccc(Cl)cc1 (stereo not drawn) | 5.89% | inactive | 12.1% | 5.20 | 84.9% | 7.16% |  | 23.5% | 16.4% | 18.9% | -22.47% | -25.56% | -19.32%
Cc1ccc(C)c(OCCCC(C)(C)C(=O)O)c1 [GEMFIBROZIL] |  |  |  |  |  |  |  |  |  |  | -39.43% | -37.56% | -36.21%
CC1(C)CC(=O)C2=C(C1)NC(C(=O)O)=CC2c1ccccc1 (stereo not drawn) | 77.3% | 14.6% | 4.6% |  | 28.9% | 17.1% | 5.21 | 28.9% | 16.7% | 18.3% | -7.89% | -8.99% | -13.86%
CCOC(=O)C1=CC(c2ccc(Br)cc2)C2=C(CC(C)(C)CC2=O)N1 (stereo not drawn) | 49.3% | inactive | inactive | 4.78 | 65.6% | inactive |  | 11.4% |  |  |  |  | 
CC1(C)CC(=O)C2=C(C1)NC(C(=O)O)=CC2c1ccc(Br)cc1 (stereo not drawn) | 81.3% | inactive | inactive |  | 12.3% | inactive | 5.28 | 31.7% | 13.6% | 17.8% |  |  | 
O=C1CCCC2=C1C(c1ccc(Cl)cc1)C=C(c1ccccc1)N2 (stereo not drawn) | 19.3% | inactive | 27.9% |  | 24.7% | 8.21% |  | 24.7% | 16.9% | 12.9% | -5.9% | -6.7% | -7.89%

Second part, led by results:

inhibition [2] | inhibition [3] | inhibition [4] | pIC50 [5] | inhibition [6] | inhibition [7] | pIC50 [13] | SMILES | Activity (Rattus norvegicus [1]) | Activity (Rattus norvegicus [8]) | Activity (Rattus norvegicus [9]) | Activity (Rattus norvegicus [10]) | Activity (Rattus norvegicus [11]) | Activity (Rattus norvegicus [12])
inactive | inactive | 22.4% | 5.21 | 84.7% | inactive |  | CC1(C)CC(=O)C2=C(C1)NC(c1ccccc1)=CC2c1ccc([N+](=O)[O-])cc1 (stereo not drawn) | 14.1% |  |  |  |  | 
17.4% | inactive | inactive | 4.90 | 70.3% | 21.9% |  | O=C1CCCC2=C1C(c1ccc(F)cc1)C=C(c1ccccc1)N2 (stereo not drawn) | 34.5% | 24.1% | 19.6% |  |  | 
21.8% | inactive | inactive |  | 51.2% | inactive |  | O=C1CCCC2=C1C(c1ccccc1)C=C(c1ccccc1)N2 (stereo not drawn) | 19.7% | 13.8% | 15.1% |  |  | 
39.7% | inactive | inactive |  | 54.5% | 26.7% |  | CC1(C)CC(=O)C2=C(C1)NC(c1ccccc1)=CC2c1c[nH]c2ccccc12 (stereo not drawn) | 17.3% | 13.2% | 8.1% |  |  | 
inactive | 12% | 34.3% |  | 41.8% | inactive |  | CC1(C)CC(=O)C2=C(C1)NC(c1ccccc1)=CC2c1ccccc1 (stereo not drawn) | 24.9% | 13.3% | 17.3% | -19.23% | -17.89% | -16.45%
31.7% | inactive | inactive | 4.71 | 62.3% | inactive |  | Cc1ccc(C2=CC(c3ccccc3)C3=C(CC(C)(C)CC3=O)N2)cc1 (stereo not drawn) | 11.4% |  |  |  |  | 
63.4% | inactive | inactive |  | 25.4% | inactive | 5.01 | CC1(C)CC(=O)C2=C(C1)NC(C(=O)O)=CC2c1ccc(Cl)cc1 (stereo not drawn) | 13.7% | 12.2% | 16.6% | -15.38% | -17.45% | -11.97%
14.9% | inactive | inactive |  | 5.3% | inactive |  | CCOC(=O)C1(O)CC(c2ccc(F)cc2)C2=C(CC(C)(C)CC2=O)O1 (stereo not drawn) | 15.3% |  |  | -17.2% | -10.3% | -8.2%
inactive | 8.6% | inactive | 4.84 | 71.8% | inactive |  | COc1ccc(C2C=C(c3ccccc3)NC3=C2C(=O)CC(C)(C)C3)cc1 (stereo not drawn) | 17.8% | 10.9% | 8.8% |  |  | 
